Experimental data from publication PMC5508980 (Molecular nutrition & food research, 2017).

How the values were obtained:
[1] = target: recombinant HDAC4 (Homo sapiens, UniProt P56524); experiment: Recombinant HDAC activity assay; assay type: biochemical; settings: 2 h, read-out: % HDAC activity, Class IIa HDACs, 4
[2] = target: recombinant HDAC5 (Homo sapiens, UniProt Q9UQL6); experiment: Recombinant HDAC activity assay; assay type: biochemical; settings: 2 h, read-out: % HDAC activity, Class IIa HDACs, 5
[3] = target: T1, recombinant HDAC7 (Homo sapiens, UniProt Q8WUI4); experiment: Recombinant HDAC activity assay; assay type: biochemical; settings: 2 h, read-out: % HDAC activity, Class IIa HDACs, 7
T1 sequence (Q8WUI4 1-952): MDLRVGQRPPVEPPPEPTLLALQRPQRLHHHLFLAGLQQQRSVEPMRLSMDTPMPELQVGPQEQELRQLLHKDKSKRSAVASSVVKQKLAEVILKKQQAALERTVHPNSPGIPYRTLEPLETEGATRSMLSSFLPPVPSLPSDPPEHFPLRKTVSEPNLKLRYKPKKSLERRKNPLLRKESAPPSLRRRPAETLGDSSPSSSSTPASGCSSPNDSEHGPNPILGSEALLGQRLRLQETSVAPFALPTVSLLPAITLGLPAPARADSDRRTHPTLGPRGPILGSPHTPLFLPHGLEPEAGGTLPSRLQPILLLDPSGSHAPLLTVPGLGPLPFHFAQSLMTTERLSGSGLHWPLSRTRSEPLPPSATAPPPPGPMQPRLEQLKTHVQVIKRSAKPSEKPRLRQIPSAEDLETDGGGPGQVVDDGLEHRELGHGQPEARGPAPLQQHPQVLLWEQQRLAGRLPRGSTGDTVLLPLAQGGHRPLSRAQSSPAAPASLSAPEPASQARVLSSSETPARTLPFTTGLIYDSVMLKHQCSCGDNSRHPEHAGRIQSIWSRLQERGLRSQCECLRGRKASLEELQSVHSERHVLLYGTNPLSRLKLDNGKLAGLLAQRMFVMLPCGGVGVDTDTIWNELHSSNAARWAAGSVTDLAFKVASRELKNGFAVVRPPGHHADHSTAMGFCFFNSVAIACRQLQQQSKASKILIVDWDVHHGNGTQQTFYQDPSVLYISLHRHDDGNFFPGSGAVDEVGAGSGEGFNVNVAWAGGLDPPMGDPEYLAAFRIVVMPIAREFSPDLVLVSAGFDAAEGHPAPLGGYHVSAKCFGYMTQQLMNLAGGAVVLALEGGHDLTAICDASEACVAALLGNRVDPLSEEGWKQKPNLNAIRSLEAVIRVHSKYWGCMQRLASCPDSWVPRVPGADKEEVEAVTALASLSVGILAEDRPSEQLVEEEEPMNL

[4] = target: T2, recombinant HDAC10 (Homo sapiens, UniProt Q969S8); experiment: Recombinant HDAC activity assay; assay type: biochemical; settings: 2 h, read-out: % HDAC activity, Class IIb HDACs, 10
T2 sequence (Q969S8 1-669): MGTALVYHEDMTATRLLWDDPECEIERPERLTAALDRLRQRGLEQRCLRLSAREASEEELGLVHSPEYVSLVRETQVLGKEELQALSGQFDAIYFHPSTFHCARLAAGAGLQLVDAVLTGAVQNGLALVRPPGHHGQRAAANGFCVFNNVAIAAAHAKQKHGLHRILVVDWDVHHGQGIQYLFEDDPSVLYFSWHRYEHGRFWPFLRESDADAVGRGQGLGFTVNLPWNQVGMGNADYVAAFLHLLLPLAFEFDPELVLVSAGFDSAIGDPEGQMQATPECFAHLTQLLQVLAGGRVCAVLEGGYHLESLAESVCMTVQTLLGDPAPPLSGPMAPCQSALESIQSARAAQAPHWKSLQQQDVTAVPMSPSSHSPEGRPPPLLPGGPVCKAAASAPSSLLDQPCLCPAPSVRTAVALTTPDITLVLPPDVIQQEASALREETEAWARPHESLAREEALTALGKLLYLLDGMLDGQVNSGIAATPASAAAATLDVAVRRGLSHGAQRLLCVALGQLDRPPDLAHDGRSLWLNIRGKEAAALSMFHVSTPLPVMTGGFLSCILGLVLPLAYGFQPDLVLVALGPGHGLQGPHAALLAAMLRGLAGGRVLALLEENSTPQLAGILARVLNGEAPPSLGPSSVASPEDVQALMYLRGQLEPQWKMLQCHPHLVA

[5] = tested on: H9c2 cells; experiment: Acetyl-H3K9/14 immunoblot of whole cell extract; assay type: cell-based, rat; settings: H9c2 myocytes, 50 µM, 2 hours
How it was run: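 H9c2 cells were grown in DMEM with 10% FBS and treated at 90% confluence for 2 h with test compound or DMSO, with TSA as positive control. Washed in ice-cold PBS, lysed in PBS pH 7.4 with 0.5% Triton X-100 and 300 mM NaCl plus inhibitors, sonicated and clarified. SDS-PAGE, nitrocellulose, acetyl-H3K9/14 and total H3 antibodies, chemiluminescence; densitometry; ANOVA with Tukey.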

Sequence of recombinant HDAC5 (Q9UQL6 whole entry): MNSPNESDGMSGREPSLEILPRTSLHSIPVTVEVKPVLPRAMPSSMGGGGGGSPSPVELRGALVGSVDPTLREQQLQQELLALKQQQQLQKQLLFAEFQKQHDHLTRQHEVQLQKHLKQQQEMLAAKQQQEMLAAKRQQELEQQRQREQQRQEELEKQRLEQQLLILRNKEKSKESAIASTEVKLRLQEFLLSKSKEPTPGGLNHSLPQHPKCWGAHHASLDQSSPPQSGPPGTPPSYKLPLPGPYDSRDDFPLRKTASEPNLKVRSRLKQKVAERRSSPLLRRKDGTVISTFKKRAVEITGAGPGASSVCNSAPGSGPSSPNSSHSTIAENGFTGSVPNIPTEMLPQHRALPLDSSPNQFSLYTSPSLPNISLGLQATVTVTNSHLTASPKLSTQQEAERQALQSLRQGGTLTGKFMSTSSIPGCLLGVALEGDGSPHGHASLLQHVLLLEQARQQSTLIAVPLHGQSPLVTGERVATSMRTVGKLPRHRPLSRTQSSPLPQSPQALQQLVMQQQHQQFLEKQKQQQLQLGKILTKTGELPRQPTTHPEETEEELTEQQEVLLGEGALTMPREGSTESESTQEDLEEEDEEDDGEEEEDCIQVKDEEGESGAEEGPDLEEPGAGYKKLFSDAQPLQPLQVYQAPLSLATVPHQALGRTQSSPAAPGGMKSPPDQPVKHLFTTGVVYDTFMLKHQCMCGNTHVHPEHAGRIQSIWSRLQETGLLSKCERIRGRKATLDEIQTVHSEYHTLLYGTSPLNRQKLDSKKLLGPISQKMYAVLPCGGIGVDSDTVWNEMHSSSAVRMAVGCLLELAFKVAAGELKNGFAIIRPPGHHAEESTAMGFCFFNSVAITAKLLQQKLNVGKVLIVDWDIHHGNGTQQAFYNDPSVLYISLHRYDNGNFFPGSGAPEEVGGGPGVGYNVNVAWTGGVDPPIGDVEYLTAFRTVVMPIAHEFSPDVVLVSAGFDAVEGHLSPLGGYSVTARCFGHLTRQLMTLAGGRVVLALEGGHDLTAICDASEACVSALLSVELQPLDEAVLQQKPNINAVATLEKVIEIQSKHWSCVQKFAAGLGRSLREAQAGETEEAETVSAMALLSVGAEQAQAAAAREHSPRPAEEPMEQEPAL
Sequence of recombinant HDAC4 (P56524 whole entry): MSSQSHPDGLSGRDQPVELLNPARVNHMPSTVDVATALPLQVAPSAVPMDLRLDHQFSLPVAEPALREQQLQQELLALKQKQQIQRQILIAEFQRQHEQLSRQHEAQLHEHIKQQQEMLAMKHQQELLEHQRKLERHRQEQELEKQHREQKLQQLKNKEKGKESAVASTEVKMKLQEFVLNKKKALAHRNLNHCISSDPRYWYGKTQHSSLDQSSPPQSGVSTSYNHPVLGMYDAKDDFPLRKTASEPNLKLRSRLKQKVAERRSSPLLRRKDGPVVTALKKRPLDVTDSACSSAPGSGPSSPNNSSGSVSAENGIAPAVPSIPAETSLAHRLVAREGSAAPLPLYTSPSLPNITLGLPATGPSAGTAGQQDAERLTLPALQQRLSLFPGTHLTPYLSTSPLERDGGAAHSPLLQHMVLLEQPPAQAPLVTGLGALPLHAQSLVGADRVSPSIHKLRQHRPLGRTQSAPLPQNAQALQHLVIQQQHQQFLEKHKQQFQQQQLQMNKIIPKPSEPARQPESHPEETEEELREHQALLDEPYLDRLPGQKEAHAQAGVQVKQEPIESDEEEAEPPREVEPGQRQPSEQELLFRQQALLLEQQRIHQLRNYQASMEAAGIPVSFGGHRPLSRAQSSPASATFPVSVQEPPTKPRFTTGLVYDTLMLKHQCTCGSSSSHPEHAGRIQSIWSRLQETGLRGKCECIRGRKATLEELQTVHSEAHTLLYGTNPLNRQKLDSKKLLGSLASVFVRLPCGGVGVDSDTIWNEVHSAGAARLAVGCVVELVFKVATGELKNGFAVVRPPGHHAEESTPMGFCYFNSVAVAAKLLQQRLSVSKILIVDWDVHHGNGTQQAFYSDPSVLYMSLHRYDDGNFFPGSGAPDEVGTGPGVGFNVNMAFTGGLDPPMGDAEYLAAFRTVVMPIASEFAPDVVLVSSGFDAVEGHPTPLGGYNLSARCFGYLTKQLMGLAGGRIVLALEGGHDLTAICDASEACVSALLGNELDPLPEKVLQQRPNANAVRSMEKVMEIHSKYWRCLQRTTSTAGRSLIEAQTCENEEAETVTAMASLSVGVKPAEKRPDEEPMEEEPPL

`Cc1cc(O)c2c(c1)C(=O)c1cc(O)cc(O)c1C2=O` [Emodin] gave a remaining activity at 50 µM [1] of 92.8%, a remaining activity at 50 µM [2] of 31.4% and a remaining activity at 50 µM [3] of 53.1%. The remaining activity at 50 µM [4] was 35.8% and the “acetylation of histone 3 on lysine 9/14 (Ac-H3 K9/14) via immunoblot” value [5] was “increased”.
